B1: tRNA (parent)
chain: GUUCCGUUGGCGUAAUGGUAACGCGUCUCCCUCCUAAGGAGAAGACUGCGGGUUCGAGUCCCGUACGGAACG

Variants of: B1
Assay: yeast fitness, log relative to wild type (ln ratio); higher = fitter; tRNA-Arg(CCU), competitive growth, 37 C, 1 M NaCl
Summary of the method: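 Variants were counted by 125 bp paired-end Illumina sequencing after pools of a combinatorial tRNA-Arg(CCU) library, held on a HIS3 centromeric plasmid in BY4742 lacking the chromosomal gene, grew ~6.5 generations (~26.5 h) in SC-HIS 1M NaCl at 37 °C. Each genotype's fitness is the natural log of its generations relative to the wild type's. Generations were OD-scaled log2 output/input frequencies, inverse-variance weighted over replicates.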

Compared with U2G C27U A43C C46U C66U C71U, C27U A43C C66U A69G A70G C71U is lower in “yeast fitness (ln)” value: -0.292 for the first, -0.318 for the second.

Going from U2G G6U C27U C46U C66U A69G A70G to U2G C27U C46U C66A C71U, the “yeast fitness (ln)” value rises from -0.277 to -0.163.

Going from G1A U2G G6U C27U C46U C66U A69G C71U to G6U C27U C66A A69G C71U, the “yeast fitness (ln)” value falls from -0.434 to -0.806.

Going from U2C G6A C27U A43C C46U C66A A70U C71U to G1A G6U C27U C46U C66A C71U, the “yeast fitness (ln)” value rises from -0.268 to -0.0536.

Compared with G1A U2G A43C C46U, G1A C46U C66U A69G A70G is lower in “yeast fitness (ln)” value: -0.042 for the first, -0.134 for the second.

Compared with G1A U2G G6U C46U C66A A69G A70U C71U, G6U A43C C66A A69G C71U is lower in “yeast fitness (ln)” value: -0.227 for the first, -0.368 for the second.

Going from U2C A69G A70U C71U to U2C C27U C46U, the “yeast fitness (ln)” value rises from -0.199 to -0.0168.

First: G1A U2G C27U C66U A69G A70U
Second: U2C C27U A43C C66U A69G A70U C71U
The “yeast fitness (ln)” value of the first is higher: -0.35 for the first, -0.476 for the second.

First: U2C G6A C27U C46U C66U A69G A70U C71U
Second: G6U A43C C46U C66A A70U C71U
The “yeast fitness (ln)” value of the first is lower: -0.289 for the first, -0.214 for the second.

First: U2C G6A A43C C46U C66U A70G C71U
Second: C27U A43C C46U C66A A70G
The “yeast fitness (ln)” value of the first is higher: -0.0112 for the first, -0.0609 for the second.

First: U2G C27U A43C C46U A70G C71U
Second: U2G G6U C27U A43C C46U A69G A70G
The “yeast fitness (ln)” value of the first is higher: -0.115 for the first, -0.242 for the second.

First: U2C
Second: U2G G6A C46U C66U
The “yeast fitness (ln)” value of the first is higher: 0.0175 for the first, -0.0595 for the second.

Going from U2G C46U C66A A70U C71U to G1A U2C C27U A70U, the “yeast fitness (ln)” value rises from -0.0966 to -0.0826.

First: G1A U2G G6U C27U A43C C46U A70G
Second: G6A C27U A43C C66U A69G A70G
The “yeast fitness (ln)” value of the first is lower: -0.387 for the first, -0.374 for the second.

First: G1A U2C G6U C27U A43C A69G A70G C71U
Second: G1A U2C G6A A43C C46U C66U A69G A70U
The “yeast fitness (ln)” value of the first is lower: -0.238 for the first, -0.0607 for the second.

First: G1A U2G C46U C66U A69G C71U
Second: G1A G6U C27U A43C C46U A69G C71U
The “yeast fitness (ln)” value of the first is higher: -0.318 for the first, -0.328 for the second.

First: G1A U2G G6U C27U A43C C46U A70U C71U
Second: G1A G6A C27U C46U C66U A69G C71U
The “yeast fitness (ln)” value of the first is lower: -0.339 for the first, -0.132 for the second.

Compared with U2G G6U C27U C46U A70G C71U, U2G C27U C46U C66A A69G A70U C71U is lower in “yeast fitness (ln)” value: -0.262 for the first, -0.383 for the second.

Compared with G1A U2G C27U C66A A69G A70G C71U, U2C G6U C46U C66U A69G A70G is higher in “yeast fitness (ln)” value: -0.265 for the first, -0.066 for the second.

Going from G1A G6U A43C C66U to G1A C27U A43C C66A A69G A70G, the “yeast fitness (ln)” value falls from -0.232 to -0.279.

Going from G1A U2G G6U C66A C71U to G1A G6A C66U A70G C71U, the “yeast fitness (ln)” value rises from -0.193 to -0.0543.

Compared with A43C C46U C66A, G1A U2G G6A C46U A69G A70G C71U is lower in “yeast fitness (ln)” value: -0.0152 for the first, -0.162 for the second.

First: C27U A43C C46U A69G A70G C71U
Second: U2G G6U C46U C66U A69G A70G
The “yeast fitness (ln)” value of the first is higher: -0.0917 for the first, -0.162 for the second.

First: G6U C27U A43C C46U A69G A70G C71U
Second: A43C C46U C71U
The “yeast fitness (ln)” value of the first is lower: -0.356 for the first, -0.00724 for the second.

Going from G1A G6U A43C C46U A70G to G1A G6A C27U A43C C46U A69G A70U C71U, the “yeast fitness (ln)” value falls from -0.201 to -0.399.

Going from U2C G6A C66A A70G to U2C G6U A69G C71U, the “yeast fitness (ln)” value falls from -0.0699 to -0.0844.

Compared with U2C C27U C66U A70U C71U, U2C G6U C27U C46U C66A A70U is higher in “yeast fitness (ln)” value: -0.324 for the first, -0.29 for the second.

Going from G1A U2G C27U C46U C66A A69G A70U to U2C G6U C27U C66A A70U, the “yeast fitness (ln)” value rises from -0.191 to -0.16.

First: U2C G6U C27U C66A A70G
Second: U2G G6U C27U A43C C66U A69G C71U
The “yeast fitness (ln)” value of the first is higher: -0.0277 for the first, -0.645 for the second.

Going from G1A U2G G6A C46U C66A A70G C71U to A43C C46U C66U A69G A70G C71U, the “yeast fitness (ln)” value rises from -0.185 to -0.158.

Compared with G6A A43C C46U A69G A70G, U2G C27U A69G A70G is lower in “yeast fitness (ln)” value: -0.216 for the first, -0.217 for the second.

First: U2C C27U A43C C46U A69G
Second: G6A A43C A69G C71U
The “yeast fitness (ln)” value of the first is higher: -0.0409 for the first, -0.29 for the second.

First: U2C G6U C27U C66A A69G A70U C71U
Second: G1A U2G G6U C27U A43C C46U A69G C71U
The “yeast fitness (ln)” value of the first is lower: -0.525 for the first, -0.39 for the second.

Compared with G1A C27U A43C C66A A69G A70U C71U, G6A C27U A43C C46U C66U A70G C71U is higher in “yeast fitness (ln)” value: -0.431 for the first, -0.213 for the second.

Going from G1A U2C G6A C46U C66U A70G C71U to U2C G6U C46U C66U A69G A70U C71U, the “yeast fitness (ln)” value falls from 0.0112 to -0.282.

Going from G1A G6U C27U A70U C71U to U2C C46U C66U, the “yeast fitness (ln)” value rises from -0.335 to -0.171.

First: U2C C46U C66A
Second: G1A G6A C27U C46U
The “yeast fitness (ln)” value of the first is higher: -0.0347 for the first, -0.143 for the second.

Compared with U2C G6U A43C C46U C71U, U2G C66A A69G A70G C71U is lower in “yeast fitness (ln)” value: -0.125 for the first, -0.152 for the second.

Compared with G1A U2C C27U A43C C46U, G1A U2G A43C C71U is lower in “yeast fitness (ln)” value: -0.0167 for the first, -0.129 for the second.

Going from U2C G6U C27U C46U C71U to U2G C27U A43C C46U A69G, the “yeast fitness (ln)” value rises from -0.235 to -0.0569.

Compared with U2G C27U A43C C46U C66U A70G C71U, G6A A43C A70G is higher in “yeast fitness (ln)” value: -0.231 for the first, -0.223 for the second.

Compared with G1A U2C G6A C46U A70G C71U, U2G G6A C46U A70U is higher in “yeast fitness (ln)” value: -0.00868 for the first, 0.00257 for the second.
